A selection: hits, their analogues and other compounds. The true share with any hit is near 9.4%.
T cruzi repl – inhibitors of intracellular T. cruzi growth, primary screen, luminescence, NIH3T3 host cells | T. cruzi beta-gal in NIH3T3, 90 h | inhibition, % (test concentration not listed) | 300,000 compounds, 1.4% hits | AID 1885, 2009;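 active means mean inhibition across valid replicates above about 55%, limit read from the data; inconclusive means mean below that limit but half or more replicates reach it; inactive means mean below it, under half of replicates reach it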;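 further: signal also drops with host cell toxicity which is not excluded here; 0% = plate median of DMSO wells and 100% = zero luminescence signal; higher percent means less beta-gal luminescence so fewer parasites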
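Assay system: NIH/3T3 fibroblasts plus reporter T. cruzi. Amount: NIH/3T3 cells, 5,000 per well. Buffer or medium: DMEM, 2% fetal bovine serum. Doses: compound pinned at 50 nL/well, DMSO. Schedule: ≥90 h infection period, 3 h prior cell attachment. Signal: luminescent β-galactosidase signal after 60 min lysis. Read-out: parasite load inhibition, %.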
L major viab – Leishmania major promastigote growth inhibition, primary screen | Leishmania major promastigotes, resazurin fluorescence viability | inhibition, % at 10 µM | 200,000 compounds, 9% hits; in the data active means inhibition above about 50%;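 further: promastigotes grown with compound for 44 hours at 28 °C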
Mdm2 MdmX PPI – inhibitors of human Mdm2-MdmX association, primary screen, cell-based, luminescence, split luciferase, SaOS-2, uHTS. Protein Mdm4 (Homo sapiens) + E3 ubiquitin-protein ligase Mdm2 (Homo sapiens), …. SaOS-2 split-luciferase Mdm2/MdmX complementation. 330,000 compounds, 3% hits. inhibition, % at 8 µM;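 active means inhibition of at least 50% at 8 µM in the primary screen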
Target sequence (O15151 whole entry, looked up): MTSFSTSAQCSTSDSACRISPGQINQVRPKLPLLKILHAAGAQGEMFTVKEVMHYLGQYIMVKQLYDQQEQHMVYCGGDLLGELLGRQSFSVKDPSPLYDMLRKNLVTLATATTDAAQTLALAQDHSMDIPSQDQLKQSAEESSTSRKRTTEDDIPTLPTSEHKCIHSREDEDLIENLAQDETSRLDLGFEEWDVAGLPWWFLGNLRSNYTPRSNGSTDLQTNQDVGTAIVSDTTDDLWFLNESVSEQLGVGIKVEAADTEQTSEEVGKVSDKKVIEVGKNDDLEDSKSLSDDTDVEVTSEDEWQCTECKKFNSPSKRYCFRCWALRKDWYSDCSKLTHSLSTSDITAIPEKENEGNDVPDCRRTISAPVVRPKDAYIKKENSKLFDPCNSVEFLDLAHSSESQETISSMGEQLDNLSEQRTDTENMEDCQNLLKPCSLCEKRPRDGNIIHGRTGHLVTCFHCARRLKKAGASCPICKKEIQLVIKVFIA
Target sequence (Q00987 whole entry, looked up): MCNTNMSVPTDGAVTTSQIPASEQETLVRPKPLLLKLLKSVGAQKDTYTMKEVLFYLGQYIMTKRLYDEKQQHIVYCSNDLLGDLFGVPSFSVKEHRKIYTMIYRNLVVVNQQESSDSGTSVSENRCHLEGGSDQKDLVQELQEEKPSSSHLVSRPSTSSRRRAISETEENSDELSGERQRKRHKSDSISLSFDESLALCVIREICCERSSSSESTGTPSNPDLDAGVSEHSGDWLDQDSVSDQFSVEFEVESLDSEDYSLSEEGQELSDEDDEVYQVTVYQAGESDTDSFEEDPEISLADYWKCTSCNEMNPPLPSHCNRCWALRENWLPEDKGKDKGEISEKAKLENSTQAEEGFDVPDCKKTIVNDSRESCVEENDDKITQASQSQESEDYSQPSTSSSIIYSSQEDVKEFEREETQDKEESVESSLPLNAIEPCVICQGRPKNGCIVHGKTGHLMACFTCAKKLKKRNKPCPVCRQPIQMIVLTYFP
SKKanGAS inh – S. pyogenes SKKanGAS growth inhibitors in kanamycin, primary screen, streptokinase expression inhibitor project, SKKanGAS strain, BacTiter-Glo luminescence. 300,000 compounds, 1.3% hits. 6 h. inhibition, % at 7.5 µM;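 active means mean replicate score, as percent of positive control median, at least 50; inconclusive means mean below 50 but one replicate at or above 50; inactive means mean and every replicate below 50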;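 further: strain carries kanamycin resistance gene driven by streptokinase promoter and grows in 40 µg/ml kanamycin; loss of luminescence reflects streptokinase promoter inhibition or plain growth inhibition; 0% = median of DMSO wells and 100% = positive control at its reference dose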
CSC inhib – cancer stem cell viability inhibitors, primary screen, luminescence; AID 2717, 2010; 300,000 compounds, 1.1% hits; cancer stem cell-like cells viability; inhibition, % at 7.5 µM; in the data active means inhibition above about 75%; inconclusive means no clear call, values can overlap the other calls; tested in HMLE shEcad cells
Beta cell apopt – inhibitors of cytokine-induced beta cell apoptosis, primary screen, luminescence | INS-1E cytokine-induced death, ATP luminescence, 48 h; percent of positive-control rescue, neutral wells zero | protection from apoptosis, % (no concentration beside the values) | 300,000 compounds, 0.8% hits;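 active means Every replicate reaches about 75%, or at least half do and their mean reaches it too, limit read from the data; inconclusive means At least half of replicates reach the limit but their mean does not; inactive means Under half of replicates reach the limit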;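 further: 0% = cytokine-treated negative control wells and 100% = positive control rescue; higher means more ATP so stronger rescue from cytokine killing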
Mdm2 MdmX conf – Mdm2-MdmX complex disruptors, retested hits, confirmation, luminescence, single concentration. shares compounds with Mdm2 MdmX PPI. Mdm2-MdmX binding, luminescent assay. inhibition, % at 8 µM. 10,000 compounds, 55% hits. AID 489028, 2010; in the data active means inhibition above about 40%
FLuc counter – full-length luciferase signal inhibition, confirmation, counter-screen for Mdm2/MdmX interaction inhibitor project, cell-based, single concentration, SaOS-2 | shares compounds with Mdm2 MdmX PPI | SaOS-2 full-length luciferase counterscreen, luminescence | inhibition, % at 8 µM | 6,200 compounds, 77% hits;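 active means mean inhibition at 8 µM reaching about 37%, which flags the compound as non-specific, limit read from the data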;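 further: p53-null SaOS-2 cells with luciferase driven by a doxycycline-inducible promoter; compound on cells about two nights before reading with doxycycline added after day one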
Starred values were filed as active, the others as inactive; ? = inconclusive; . = no result shown.

SMILES | T cruzi repl | L major viab | Mdm2 MdmX PPI | SKKanGAS inh | CSC inhib | Beta cell apopt | Mdm2 MdmX conf | others
O=C(COc1ccc(Cl)cc1)Nc1ccccc1C(=O)NCc1ccco1 | 19 | 3 | 73* | -8 | 23 | -2 | -19
Cc1ccc2nc(NNC(=O)c3ccc(S(=O)(=O)N4CCc5ccccc5C4)cc3)sc2c1 | 71* | 100* | 74* | 79* | 102* | 98* | 88* | FLuc counter=63*
Cn1c(=O)c2c(nc(-n3ccnc3)n2Cc2ccccc2)n(C)c1=O | 6 | 8 | 5 | -1 | -4 | . | .
O=C(Nc1ccc(C(=O)O)cc1)Nc1ccc([N+](=O)[O-])cc1 | 6 | . | 18 | 10 | -5 | . | .
COc1ccccc1OCc1ccc(C(=O)Nc2cc(OC)c(OC)c(OC)c2)o1 | -8 | . | 22 | -8 | -6 | -1 | .
CCCn1c(Nc2nc3ccccc3n2C)nc2ccccc21 | 52 | 29 | 90* | 9 | 104* | 111* | 100* | FLuc counter=53*
CC(C)NC(=O)C1CCN(C2CCN(Cc3nc(C(C)C)cs3)CC2)CC1 | -8 | 21 | 17 | 1 | -9 | -5 | .
CCC(CC)c1nnc(NC(=O)C2CC(=O)N(C3CCCC3)C2)s1 (centres undefined) | 4 | . | 26 | 1 | -5 | 1 | .
Cn1c(SCC(=O)NCc2ccccc2)nc2c([nH]c3ccccc32)c1=O | 2 | -2 | 29 | -4 | 10 | -2 | .
COc1ccc(OC)c(NC(=S)N2CCC(C(O)(c3ccccc3)c3ccccc3)CC2)c1 | 3 | 16 | 10 | 7 | -31 | -8 | .
CCCn1c(=N)n(CC(=O)O)c2ccccc21 | -19 | 4 | -6 | -3 | -9 | . | .
Cc1ccccc1Cn1cc(NC(=O)c2cc(-c3cccs3)on2)cn1 | 11 | -6 | 58* | 1 | 34 | 32 | 13
Cc1ccccc1-n1nc2c(c1NC(=O)C1CCCC1)CS(=O)(=O)C2 | 3 | . | 11 | 4 | -4 | -2 | .
C/C(=N/NC(=O)c1cc2ccccc2cc1O)c1ccco1 | -3 | . | 34 | 21 | -3 | 1 | .
Nc1cccc(Oc2ccc3c(c2)C(=O)NC3=O)c1 | -3 | . | -8 | 1 | -5 | -6 | .
COc1ccccc1CNC(=O)C(=O)NCC1OCCCN1S(=O)(=O)c1cccs1 (centres undefined) | 7 | . | 26 | 0 | -25 | 0 | .
O=C(NNC(=O)c1cc(Br)c(Br)s1)c1csc(N2CCOCC2)n1 | 8 | . | 9 | -6 | -4 | -5 | .
CC(C)=NOc1cc(NC(=O)CCl)cc([N+](=O)[O-])c1 | 44 | 99* | 95* | -6 | -6 | -42 | 70* | FLuc counter=56*
COC(=O)c1ccc(NC(=O)Nc2ccc([N+](=O)[O-])cc2)cc1 | 30 | . | 59* | 51* | 12 | 13 | 43* | FLuc counter=85*
O=C(COc1c(Br)cc(Br)c2cccnc12)N1CCCCC1 | 12 | 5 | 6 | 5 | -1 | -1 | .
O=C(/C=C/c1ccc(Br)cc1)NC1CCCCCC1 | 19 | -4 | -59 | 10 | -1 | 5 | .
CN1CCN(c2ncnc3scc(-c4ccccc4Cl)c23)CC1 | -16 | . | 70* | -2 | -14 | -21 | 79* | FLuc counter=29
CC(=O)c1cccc(S(=O)(=O)N2CCC(C(=O)O)(c3ccccc3)CC2)c1 | 3 | . | -6 | 0 | -3 | -1 | .
COC(CNC(=O)c1cccnc1)OC | -2 | -2 | -9 | -2 | -3 | -4 | .
O=C(c1ccccc1)N1N=C(C(F)(F)F)CC1(O)c1ccc(F)cc1 (centres undefined) | -25 | . | 9 | -15 | 19 | 1 | .
SMILES | T cruzi repl | L major viab | Mdm2 MdmX PPI | SKKanGAS inh | CSC inhib | Beta cell apopt | Mdm2 MdmX conf | others
CN[C@H]1CCc2cc(OC)c(OC)c(OC)c2-c2ccc(N(C)CC(OC)OC)c(=O)cc21 | 17 | . | 71* | 0 | 80* | 10 | 49* | FLuc counter=66*
COc1cc2ccccc2cc1C(=O)N/N=C/c1ccc2c(c1)OCO2 | -22 | . | 51* | 5 | 55 | 4 | 70* | FLuc counter=53*
O=C(Nc1ccc2c(c1)CCC2)c1cnn2c1NC(c1ccco1)CC2C(F)(F)F (centres undefined) | . | -7 | 88* | . | -2 | 10 | 54* | FLuc counter=79*
COc1ccc(/C=N\NC(=O)c2ccccc2F)cc1COc1ccc(F)cc1F | 15 | . | 58* | 4 | 71 | 11 | 76* | FLuc counter=66*
Oc1ccccc1-c1nc(NCc2cccnc2)c2ccccc2n1 | 18 | . | 70* | 17 | 63 | -11 | 49* | FLuc counter=78*
O=C(c1ccco1)N1CCN(C(=O)N2c3ccccc3Sc3ccccc32)CC1 | 4 | 7 | 52* | 6 | 70 | 44 | 63* | FLuc counter=92*
CC(=O)Nc1ccc(S(=O)(=O)NCC2CCC(C(=O)NCCCN(C)Cc3ccccc3)CC2)cc1 (centres undefined) | 18 | . | 3 | 0 | -2 | 0 | .
CC(C)c1nnc(NC(=O)c2nc(S(=O)(=O)Cc3ccccc3)ncc2Cl)s1 | -22 | . | 97* | 3 | . | . | 76* | FLuc counter=50*
O=C1CC(=Nc2ccccc2)NN1c1ccccc1 | -1 | -10 | 58* | 18 | 130* | 21 | 1
CCCCN(c1ccc(C(=O)OC)cc1)S(=O)(=O)c1ccccc1 | 13 | 4 | 62* | 3 | -6 | 1 | 2
Cc1cc(/C=N/NC(=O)c2ccccc2F)c(C)n1-c1ccccc1 | 8 | 2 | 26 | 1 | 45 | 1 | .
Oc1c(I)cc(Cl)c2cccnc12 | -3 | -4 | 92* | 100* | 84* | 7 | 58* | FLuc counter=51*
Cc1nc(-c2cccc(NC(=O)c3cccs3)c2)cs1 | -8 | 5 | -28 | -6 | 8 | -3 | .
O=c1c2c(nc3nc(NCc4ccccc4Cl)[nH]n13)CCC2 | 3 | -7 | 67* | 1 | -5 | . | -4
C=CC[C@@H](CC(=O)N(CCO)Cc1ccccc1)C(=O)N[C@@H](COC(=O)[C@@H](CC=C)Cc1ccc(F)cc1)Cc1c[nH]c2ccccc12 | . | . | 76* | . | . | -7 | 21

Compound activity: PubChem, several laboratories
